Measured values pooled from the literature.
Each line is one published result; the experiments were not run side by side.
Cell line: BEAS-2B
Effect on: cell growth or viability
Technique: MTT

Compound | setting | IC50 [µM]
OC1CCN(c2ccc(/C=N/NC(=S)NCc3ccccc3)cc2)CC1 | 24 h | 12.6
C[C@H]1[C@H](C)CC[C@]2(C(=O)O)CC[C@]3(C)C(=CC[C@@H]4[C@@]5(C)CC[C@H](O)C(C)(C)[C@@H]5CC[C@]43C)[C@H]12 | 24 h | 16
C/C(=N\C(=O)/N=C(\C)c1c(O)c2ccccc2oc1=O)c1c(O)c2ccccc2oc1=O | 48 h | 21.9
COc1cccc2c1C(=O)c1c(O)c3c(c(O)c1C2=O)C[C@@](O)(C(=O)CO)C[C@@H]3O[C@H]1C[C@H](N)[C@H](O)[C@H](C)O1 | 24 h | > 100
CCOC(=O)c1cc(C)n(Cn2cnc3ccccc32)n1 | 24 h | 422
OC1CCN(c2ccc(/C=N/NC(=S)Nc3cccc(Cl)c3Cl)cc2)CC1 | 24 h | 16.9
CC(=O)c1c(O)c2ccccc2oc1=O | 48 h | 28.9
Cc1cc(Cn2ccnc2)nn1C | 24 h | > 800
OC1CCN(c2ccc(/C=N/NC(=S)NC3CCCCC3)cc2)CC1 | 24 h | 14.5
Cc1cc(C)n(Cn2ccnc2)n1 | 24 h | 339
C/C(=N\C(=S)/N=C(\C)c1c(O)c2ccccc2oc1=O)c1c(O)c2ccccc2oc1=O | 48 h | 9.01
OC1CCN(c2ccc(/C=N/NC(=S)NCCc3ccccc3)cc2)CC1 | 24 h | 15
C/C(=N\NC(=O)/N=C(\C)c1c(O)c2ccccc2oc1=O)c1c(O)c2ccccc2oc1=O | 48 h | 50.3
Cc1cc(C)n(Cn2cnc3ccccc32)n1 | 24 h | 739
